From ChEMBL document CHEMBL1129682, “(S)-(-)-4-[4-[2-(isochroman-1-yl)ethyl]-piperazin-1-yl] benzenesulfonamide, a selective dopamine D4 antagonist” (J Med Chem, 1996)

Experiments:
Translocator protein [1] = molecular target: Translocator protein (Rattus norvegicus, UniProt P16257); test: Displacement of [3H]PK11195 binding from peripheral benzodiazepine receptor in C6 rat glioma cell line; format: cell-based
Translocator protein [2] = molecular target: Translocator protein (Mus musculus, UniProt P50637); test: Displacement of [3H]PK11195 binding from peripheral benzodiazepine receptor in MA-10 mouse tumor Leydig cells; format: cell-based
Translocator protein (Mus musculus, UniProt P50637), sequence (P50637 whole entry, looked up): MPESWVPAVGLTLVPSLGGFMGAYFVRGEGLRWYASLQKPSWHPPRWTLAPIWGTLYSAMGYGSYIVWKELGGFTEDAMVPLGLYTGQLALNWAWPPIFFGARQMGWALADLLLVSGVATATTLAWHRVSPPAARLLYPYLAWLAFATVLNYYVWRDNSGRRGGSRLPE

[3] = molecular target: Adrenergic receptor alpha-1 (Rattus norvegicus) (UniProt P15823+P23944+P43140); test: (§1) […] against binding of [3H]prazosin to cloned mammalian Alpha-1 adrenergic receptor expressed in cultured cells or from rat whole brain […]; format: cell-based
[4] = molecular target: Adrenergic receptor alpha-2 (Rattus norvegicus) (UniProt P22086+P19328+P22909); test: […] against binding of [3H]clonidine to cloned mammalian Alpha-2 adrenergic receptor expressed in cultured cells or from rat whole brain at 1 uM
D(2) dopamine receptor [5] = molecular target: T1, D(2) dopamine receptor (Rattus norvegicus, UniProt P61169); test: Binding affinity of [3H]U-86170 towards Dopamine receptor D2 in cloned mammalian receptor expressed in cultured cells or from rat whole brain; format: cell-based
T1 sequence (P61169 whole entry): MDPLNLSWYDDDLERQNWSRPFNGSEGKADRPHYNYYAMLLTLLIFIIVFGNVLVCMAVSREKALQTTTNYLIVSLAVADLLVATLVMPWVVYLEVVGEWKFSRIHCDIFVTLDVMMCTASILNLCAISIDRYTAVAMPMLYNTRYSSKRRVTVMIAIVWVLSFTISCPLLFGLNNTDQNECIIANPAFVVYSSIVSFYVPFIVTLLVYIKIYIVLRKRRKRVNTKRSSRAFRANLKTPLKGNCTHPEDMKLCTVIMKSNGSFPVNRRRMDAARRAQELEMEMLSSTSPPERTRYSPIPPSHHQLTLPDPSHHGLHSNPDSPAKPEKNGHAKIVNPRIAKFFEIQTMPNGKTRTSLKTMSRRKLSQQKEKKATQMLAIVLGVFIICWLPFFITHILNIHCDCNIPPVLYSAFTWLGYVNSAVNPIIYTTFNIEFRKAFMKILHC

[6] = molecular target: T2, 5-hydroxytryptamine receptor 1A (Rattus norvegicus, UniProt P19327); test: Binding affinity of [3H]-8-OH-DPAT towards 5-hydroxytryptamine 1A receptor in cloned mammalian receptor expressed in cultured cells or from rat whole brain.; format: cell-based
T2 sequence (P19327 whole entry): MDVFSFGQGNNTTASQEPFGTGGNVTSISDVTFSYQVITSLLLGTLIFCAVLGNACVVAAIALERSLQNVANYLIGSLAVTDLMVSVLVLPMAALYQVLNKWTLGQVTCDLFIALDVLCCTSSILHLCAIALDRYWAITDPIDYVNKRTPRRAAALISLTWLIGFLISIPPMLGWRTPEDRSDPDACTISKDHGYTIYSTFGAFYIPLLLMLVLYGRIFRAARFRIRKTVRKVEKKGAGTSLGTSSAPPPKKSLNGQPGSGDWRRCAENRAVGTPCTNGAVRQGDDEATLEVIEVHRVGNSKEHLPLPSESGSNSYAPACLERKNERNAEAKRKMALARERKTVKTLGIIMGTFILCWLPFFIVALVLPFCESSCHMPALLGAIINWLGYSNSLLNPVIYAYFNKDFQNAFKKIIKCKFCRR
Outline: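 Radioligand displacement with [3H]-8-OH-DPAT on membranes from cloned mammalian 5-HT1A receptor expressed in cultured cells.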

D(1A) dopamine receptor = D(1A) dopamine receptor (Rattus norvegicus, UniProt P18901); test: Binding affinity of [3H]SCH-23,390 towards Dopamine receptor D1 in cloned mammalian receptor expressed in cultured cells or from rat whole brain.; format: cell-based
D(1A) dopamine receptor, sequence (P18901 whole entry): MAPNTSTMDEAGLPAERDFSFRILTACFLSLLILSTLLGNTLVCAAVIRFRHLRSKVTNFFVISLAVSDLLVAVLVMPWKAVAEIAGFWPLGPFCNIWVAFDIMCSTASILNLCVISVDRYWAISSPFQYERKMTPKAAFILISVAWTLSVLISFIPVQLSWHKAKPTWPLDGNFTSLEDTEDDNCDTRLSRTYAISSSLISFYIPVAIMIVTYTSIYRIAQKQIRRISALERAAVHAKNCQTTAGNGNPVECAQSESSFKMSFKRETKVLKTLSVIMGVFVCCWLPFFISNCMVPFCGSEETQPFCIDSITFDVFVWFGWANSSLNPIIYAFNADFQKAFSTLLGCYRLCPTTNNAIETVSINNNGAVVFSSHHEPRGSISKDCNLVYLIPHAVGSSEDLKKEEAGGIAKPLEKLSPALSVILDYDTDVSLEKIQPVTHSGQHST

D(4) dopamine receptor = molecular target: T3, D(4) dopamine receptor (Rattus norvegicus, UniProt P30729); test: Binding affinity of [3H]spiperone towards Dopamine receptor D4 expressed in cultured cells or from rat whole brain.; format: cell-based
T3 sequence (P30729 whole entry): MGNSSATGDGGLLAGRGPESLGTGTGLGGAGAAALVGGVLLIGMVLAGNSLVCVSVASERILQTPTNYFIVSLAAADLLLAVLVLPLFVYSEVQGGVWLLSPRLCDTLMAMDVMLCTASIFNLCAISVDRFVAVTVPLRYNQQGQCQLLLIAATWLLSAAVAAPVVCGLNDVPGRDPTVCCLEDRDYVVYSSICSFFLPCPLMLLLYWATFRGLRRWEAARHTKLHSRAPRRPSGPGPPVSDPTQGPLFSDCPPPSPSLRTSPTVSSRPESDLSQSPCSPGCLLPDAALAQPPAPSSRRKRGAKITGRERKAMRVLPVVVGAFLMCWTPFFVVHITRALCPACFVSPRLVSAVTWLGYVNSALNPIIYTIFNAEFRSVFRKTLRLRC

D(3) dopamine receptor = D(3) dopamine receptor (Rattus norvegicus, UniProt P19020); test: Binding affinity of [3H]spiperone towards Dopamine receptor D3 in cloned mammalian receptor expressed in cultured cells or from rat whole brain.; format: cell-based
D(3) dopamine receptor, sequence (P19020 whole entry): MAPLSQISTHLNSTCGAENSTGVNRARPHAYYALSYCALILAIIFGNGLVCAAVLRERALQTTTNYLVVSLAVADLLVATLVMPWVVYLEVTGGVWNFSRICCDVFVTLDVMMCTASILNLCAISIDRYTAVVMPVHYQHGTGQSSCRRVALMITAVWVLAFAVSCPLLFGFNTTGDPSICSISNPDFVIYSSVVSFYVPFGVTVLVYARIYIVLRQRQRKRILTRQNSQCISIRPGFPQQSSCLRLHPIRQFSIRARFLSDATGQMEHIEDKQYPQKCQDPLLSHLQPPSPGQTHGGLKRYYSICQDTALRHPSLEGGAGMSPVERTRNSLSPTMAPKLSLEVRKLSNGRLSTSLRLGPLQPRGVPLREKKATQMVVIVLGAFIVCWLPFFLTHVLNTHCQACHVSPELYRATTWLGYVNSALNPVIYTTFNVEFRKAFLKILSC
Outline: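 Radioligand displacement on membranes from cloned mammalian receptors expressed in cultured cells. D1 used [3H]SCH23390 and D3 used [3H]spiperone.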

[7] = molecular target: Serotonin 2 (5-HT2) receptor (Rattus norvegicus, UniProt P30994+P08909+P14842); test: Binding affinity of [3H]ketanserin towards 5-hydroxytryptamine 2 receptor in cloned mammalian receptor expressed in cultured cells or from rat whole brain.; format: cell-based
D(2) dopamine receptor [8] = molecular target: T1, D(2) dopamine receptor; test: Binding affinity to rat Dopamine receptor D2 expressed in CHO cells was determined using [3H]U-86170 as radioligand
[9] = molecular target: T4, Adrenergic receptor alpha-2 (Rattus norvegicus, UniProt P22086+P19328+P22909); test: […] against binding of [3H]clonidine to cloned mammalian Alpha-2 adrenergic receptor expressed in cultured cells or from rat whole brain
T4 sequence (P22086 whole entry): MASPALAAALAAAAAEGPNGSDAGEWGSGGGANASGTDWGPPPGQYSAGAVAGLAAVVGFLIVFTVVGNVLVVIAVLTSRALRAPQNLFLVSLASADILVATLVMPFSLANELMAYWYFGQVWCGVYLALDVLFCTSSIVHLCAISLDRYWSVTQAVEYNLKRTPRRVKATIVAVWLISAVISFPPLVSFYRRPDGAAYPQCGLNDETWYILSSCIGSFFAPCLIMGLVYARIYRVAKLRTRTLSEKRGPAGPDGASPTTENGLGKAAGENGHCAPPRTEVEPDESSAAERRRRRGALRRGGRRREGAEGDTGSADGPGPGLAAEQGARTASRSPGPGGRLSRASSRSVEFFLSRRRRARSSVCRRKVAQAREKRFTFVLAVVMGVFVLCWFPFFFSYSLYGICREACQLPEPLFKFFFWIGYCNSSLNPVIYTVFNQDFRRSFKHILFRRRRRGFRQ
T4 sequence (P19328 whole entry): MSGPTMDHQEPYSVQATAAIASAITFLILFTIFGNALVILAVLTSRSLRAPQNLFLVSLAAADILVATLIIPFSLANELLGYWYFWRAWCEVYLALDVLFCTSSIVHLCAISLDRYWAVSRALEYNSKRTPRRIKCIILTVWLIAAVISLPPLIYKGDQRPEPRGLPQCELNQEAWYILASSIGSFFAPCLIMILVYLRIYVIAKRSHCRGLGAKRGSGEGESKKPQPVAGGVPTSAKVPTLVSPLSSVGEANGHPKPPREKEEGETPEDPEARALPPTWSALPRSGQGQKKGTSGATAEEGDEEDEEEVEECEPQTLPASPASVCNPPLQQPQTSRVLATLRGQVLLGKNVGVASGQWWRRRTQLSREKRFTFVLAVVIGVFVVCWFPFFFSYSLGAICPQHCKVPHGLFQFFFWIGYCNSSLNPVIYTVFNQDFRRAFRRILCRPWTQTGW
T4 sequence (P22909 whole entry): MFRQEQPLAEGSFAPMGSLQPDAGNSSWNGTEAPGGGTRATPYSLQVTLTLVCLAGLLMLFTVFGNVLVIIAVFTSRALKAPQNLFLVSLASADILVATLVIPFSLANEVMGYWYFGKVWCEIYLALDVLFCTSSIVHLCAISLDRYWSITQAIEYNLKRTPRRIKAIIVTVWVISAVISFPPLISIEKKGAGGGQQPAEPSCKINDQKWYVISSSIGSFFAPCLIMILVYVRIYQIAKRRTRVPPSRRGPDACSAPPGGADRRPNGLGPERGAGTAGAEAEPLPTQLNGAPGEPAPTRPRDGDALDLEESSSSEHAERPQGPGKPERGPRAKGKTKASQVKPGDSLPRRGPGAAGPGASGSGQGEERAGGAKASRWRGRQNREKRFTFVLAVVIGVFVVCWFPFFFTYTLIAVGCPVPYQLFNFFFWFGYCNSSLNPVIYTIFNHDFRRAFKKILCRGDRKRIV

[10] = molecular target: T5, Adrenergic receptor alpha-1 (Rattus norvegicus, UniProt P15823+P23944+P43140); test: as §1; format: cell-based
T5 sequence (P15823 whole entry): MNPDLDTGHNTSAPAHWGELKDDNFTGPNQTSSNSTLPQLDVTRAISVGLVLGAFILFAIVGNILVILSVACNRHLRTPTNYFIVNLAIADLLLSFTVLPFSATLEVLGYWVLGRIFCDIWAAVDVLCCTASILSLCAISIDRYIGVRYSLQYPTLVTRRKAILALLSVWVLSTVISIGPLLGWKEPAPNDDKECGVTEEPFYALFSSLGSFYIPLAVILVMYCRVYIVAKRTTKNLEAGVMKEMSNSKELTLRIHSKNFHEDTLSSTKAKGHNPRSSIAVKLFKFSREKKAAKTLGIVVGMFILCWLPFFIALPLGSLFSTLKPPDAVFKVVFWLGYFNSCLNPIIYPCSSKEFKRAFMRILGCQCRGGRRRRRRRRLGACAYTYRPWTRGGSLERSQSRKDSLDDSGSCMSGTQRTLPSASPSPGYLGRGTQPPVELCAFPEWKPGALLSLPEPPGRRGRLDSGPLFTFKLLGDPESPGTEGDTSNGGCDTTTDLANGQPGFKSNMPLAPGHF
T5 sequence (P23944 whole entry): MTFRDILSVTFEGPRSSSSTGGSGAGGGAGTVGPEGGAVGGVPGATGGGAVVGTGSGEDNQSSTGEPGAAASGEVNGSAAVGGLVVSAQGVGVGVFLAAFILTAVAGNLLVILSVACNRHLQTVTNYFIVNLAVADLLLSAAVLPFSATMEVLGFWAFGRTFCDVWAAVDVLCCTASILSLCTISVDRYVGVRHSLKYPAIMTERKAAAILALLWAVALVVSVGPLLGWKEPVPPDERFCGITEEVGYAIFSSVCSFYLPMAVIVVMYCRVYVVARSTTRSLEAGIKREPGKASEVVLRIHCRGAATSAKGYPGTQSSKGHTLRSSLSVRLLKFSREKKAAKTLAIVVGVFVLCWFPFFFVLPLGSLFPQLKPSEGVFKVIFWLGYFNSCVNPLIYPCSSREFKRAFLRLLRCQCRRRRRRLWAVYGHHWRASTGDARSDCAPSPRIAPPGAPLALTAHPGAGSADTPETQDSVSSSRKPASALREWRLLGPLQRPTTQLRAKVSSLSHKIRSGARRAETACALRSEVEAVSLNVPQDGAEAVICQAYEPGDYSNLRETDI
T5 sequence (P43140 whole entry): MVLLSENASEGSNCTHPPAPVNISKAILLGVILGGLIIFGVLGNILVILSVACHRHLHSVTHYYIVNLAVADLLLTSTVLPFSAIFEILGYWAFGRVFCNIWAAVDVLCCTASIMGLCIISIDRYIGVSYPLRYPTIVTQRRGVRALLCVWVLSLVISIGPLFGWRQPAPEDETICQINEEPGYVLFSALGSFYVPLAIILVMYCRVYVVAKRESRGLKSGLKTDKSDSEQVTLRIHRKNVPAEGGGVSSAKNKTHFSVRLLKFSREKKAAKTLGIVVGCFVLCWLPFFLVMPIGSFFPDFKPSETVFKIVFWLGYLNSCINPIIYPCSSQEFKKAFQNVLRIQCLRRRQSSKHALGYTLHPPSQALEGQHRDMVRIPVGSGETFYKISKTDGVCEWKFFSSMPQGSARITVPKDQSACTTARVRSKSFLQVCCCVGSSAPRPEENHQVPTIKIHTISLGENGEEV

Translocator protein (Rattus norvegicus, UniProt P16257), sequence (P16257 whole entry, looked up): as the sequence (P50637 whole entry, looked up) above, with P2S, E3Q, V67I, D77E, A110V, L113M, V149M, P168T counted along it

SMILES	IC50 (Translocator protein [1]) [nM]	IC50 (Translocator protein [2]) [nM]	inhibition [3] [%]	inhibition [4] [%]	Ki (D(2) dopamine receptor [5]) [nM]	Ki [6] [nM]	Ki (D(1A) dopamine receptor) [nM]	Ki (D(4) dopamine receptor) [nM]	Ki (D(3) dopamine receptor) [nM]	Ki [7] [nM]	Ki (D(2) dopamine receptor [8]) [nM]	Ki [9] [nM]	Ki [10] [nM]
CCCCCCN(CCCCCC)C(=O)Cc1c(-c2ccc(F)cc2)[nH]c2ccccc12	10	10											
COc1ccc(N2CCN(CC[C@H]3OCCc4ccccc43)CC2)cc1			36	0	> 1800	> 1600	> 2400	25	220	30			
Cc1ccc2c(c1)C(N1CCN(C)CC1)=Nc1cccnc1N2								21					
COc1ccc(N2CCN(CC[C@@H]3OCCc4ccccc43)CC2)cc1			20	9		490	> 2400	2.2	1300	28	790		
Fc1ccc(N2CCN(CCC3OCCc4ccccc43)CC2)cc1 (stereo unspecified)					160	120	410	3	240	5.8		140	38
COc1cc2c(cc1OC)C(CCN1CCN(c3ccc(F)cc3)CC1)OCC2 (stereo unspecified)			100	75	400	93	26	24		2.1			
NS(=O)(=O)c1ccc(N2CCN(CC[C@H]3OCCc4ccccc43)CC2)cc1			41	15	5600	2400		100	2900				
COc1ccc(N2CCN(CCC3OCCc4ccccc43)CC2)cc1 (stereo unspecified)					1100	1100	> 2400	1.4	1200	76		1800	1280
NS(=O)(=O)c1ccc(N2CCN(CC[C@@H]3OCCc4ccccc43)CC2)cc1 [SONEPIPRAZOLE]					> 4300	> 3700		7.2	5800	> 1800		> 2600	> 4900
CN1C(=O)CN=C(c2ccc(Cl)cc2)c2cc(Cl)ccc21 [RO-54864]		10											
